{"source": "ChEMBL document CHEMBL1141651", "about": "“Discovery of a potent, selective, and orally active proteasome inhibitor for the treatment of cancer” (J Med Chem, 2008)", "key": {"[1]": {"test": "Half life in Sprague-Dawley rat at 0.8 mg/kg, po", "assay_type": "ADME, organism-based", "set-up": "dose 0.8 mg/kg, route oral", "details": "in vivo; call rule not given here", "how_it_was_run": "(§1)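 Female Sprague–Dawley rats and CD-1 mice each received a single iv or oral (po) dose. Terminal half-life and systemic clearance were estimated from plasma exposure over time, alongside AUC0→∞, Vss and absolute oral bioavailability.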"}, "[2]": {"test": "AUC (0 to infinity) in Sprague-Dawley rat at 0.8 mg/kg, po", "assay_type": "ADME, organism-based", "set-up": "dose 0.8 mg/kg, route oral, time infinity", "details": "plasma", "how_it_was_run": "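Female Sprague–Dawley rats received a single dose by the iv or oral route. AUC from 0 to infinity was reported alongside terminal half-life, Vss, clearance and absolute oral bioavailability.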"}, "[3]": {"test": "Oral bioavailability in Sprague-Dawley rat at 0.8 mg/kg", "assay_type": "ADME, organism-based", "details": "in vivo", "how_it_was_run": "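Female Sprague-Dawley rats given a single iv dose (0.2 mg/kg) and a single oral dose (0.8 mg/kg). Plasma AUC0-∞ was determined, and absolute oral bioavailability F (%) was derived by comparing oral with iv exposure.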"}, "[4]": {"test": "Half life in CD1 mouse at 4 mg/kg, iv", "assay_type": "ADME, organism-based", "set-up": "dose 4 mg/kg, route intravenous", "details": "in vivo", "how_it_was_run": "as §1"}, "[5]": {"test": "AUC (0 to infinity) in CD1 mouse at 4 mg/kg, iv", "assay_type": "ADME, organism-based", "set-up": "time infinity, dose 4 mg/kg, route intravenous", "details": "plasma", "how_it_was_run": "(§2)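 CD-1 mice received a single dose by the iv or oral route. AUC from 0 to infinity was reported with terminal half-life, Vss, clearance and absolute oral bioavailability.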"}, "[6]": {"test": "Volume of distribution at steady state in CD1 mouse at 4 mg/kg, iv", "assay_type": "ADME, organism-based", "set-up": "dose 4 mg/kg, route intravenous", "details": "in vivo, read-out: Vdss", "how_it_was_run": "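Single-dose pharmacokinetics after iv or oral administration in female Sprague–Dawley rats and in CD-1 mice; plasma exposure (AUC0–∞) used to derive steady-state volume of distribution, clearance, terminal half-life and absolute oral bioavailability.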"}, "[7]": {"test": "Half life in CD1 mouse at 10 mg/kg, po", "assay_type": "ADME, organism-based", "set-up": "dose 10 mg/kg, route oral", "details": "in vivo", "how_it_was_run": "as §1"}, "Caspase-7 (Homo sapiens)": {"target": "Caspase-7 (Homo sapiens) (UniProt P55210)", "sequence (P55210 24-198 limits assumed)": "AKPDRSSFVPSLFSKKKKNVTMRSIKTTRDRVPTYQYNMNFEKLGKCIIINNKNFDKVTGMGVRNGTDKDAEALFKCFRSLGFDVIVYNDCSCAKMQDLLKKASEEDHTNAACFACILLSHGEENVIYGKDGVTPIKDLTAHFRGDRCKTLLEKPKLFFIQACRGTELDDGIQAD", "sequence (P55210 207-303 limits assumed)": "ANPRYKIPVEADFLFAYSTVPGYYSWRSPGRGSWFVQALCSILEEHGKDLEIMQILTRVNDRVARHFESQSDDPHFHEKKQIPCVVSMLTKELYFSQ", "test": "Inhibition of human caspase 7 at 10 uM"}, "Caspase-8 (Homo sapiens)": {"target": "Caspase-8 (Homo sapiens) (UniProt Q14790)", "sequence (Q14790 217-374 limits assumed)": "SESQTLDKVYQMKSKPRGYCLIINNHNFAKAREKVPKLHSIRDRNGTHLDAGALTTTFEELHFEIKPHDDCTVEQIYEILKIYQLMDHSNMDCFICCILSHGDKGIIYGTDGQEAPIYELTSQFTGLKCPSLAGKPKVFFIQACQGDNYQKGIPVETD", "sequence (Q14790 385-479 limits assumed)": "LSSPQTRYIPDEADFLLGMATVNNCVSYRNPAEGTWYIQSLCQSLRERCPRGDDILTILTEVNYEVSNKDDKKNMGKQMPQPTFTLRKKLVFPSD", "test": "Inhibition of human caspase 8 at 10 uM"}, "[8]": {"target": "Plasminogen (Homo sapiens) (UniProt P00747)", "sequence (P00747 97-580 limits assumed)": "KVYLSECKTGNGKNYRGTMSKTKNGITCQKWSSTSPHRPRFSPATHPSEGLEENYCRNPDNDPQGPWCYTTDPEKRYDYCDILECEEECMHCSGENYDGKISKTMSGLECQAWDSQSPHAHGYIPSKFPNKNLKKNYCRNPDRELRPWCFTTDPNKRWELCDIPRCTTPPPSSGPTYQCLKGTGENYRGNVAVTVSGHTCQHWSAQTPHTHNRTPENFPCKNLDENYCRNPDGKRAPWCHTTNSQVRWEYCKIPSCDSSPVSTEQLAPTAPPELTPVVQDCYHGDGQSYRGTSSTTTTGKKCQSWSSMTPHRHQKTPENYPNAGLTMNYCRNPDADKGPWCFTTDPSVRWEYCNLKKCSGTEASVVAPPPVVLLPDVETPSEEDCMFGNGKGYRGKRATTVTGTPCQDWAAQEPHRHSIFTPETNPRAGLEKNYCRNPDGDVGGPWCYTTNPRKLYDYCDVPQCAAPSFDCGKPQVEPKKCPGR", "sequence (P00747 581-810 limits assumed)": "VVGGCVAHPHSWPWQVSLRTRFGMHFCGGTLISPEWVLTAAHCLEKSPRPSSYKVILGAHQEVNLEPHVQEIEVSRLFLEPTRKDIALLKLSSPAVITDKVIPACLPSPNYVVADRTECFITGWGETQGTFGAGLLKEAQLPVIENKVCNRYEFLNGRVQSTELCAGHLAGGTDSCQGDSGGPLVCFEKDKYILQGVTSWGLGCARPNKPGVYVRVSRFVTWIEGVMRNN", "test": "Inhibition of human plasmin at 10 uM"}, "[9]": {"test": "Inhibition of chymotrypsin-like activity of human 20S proteasome in Molt4 cells", "assay_type": "cell-based", "details": "molt-4", "how_it_was_run": "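Intact human leukemia Molt-4 cells were given the cell-permeable fluorogenic chymotrypsin-like substrate MeOSuc-FLF-AFC, so the read-out also reflects inhibitor cell permeability. Potency is reported as EC50.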"}, "[10]": {"test": "Half life in Sprague-Dawley rat at 0.2 mg/kg, iv", "assay_type": "ADME, organism-based", "set-up": "dose 0.2 mg/kg, route intravenous", "details": "in vivo", "how_it_was_run": "as §1"}, "[11]": {"test": "AUC (0 to infinity) in CD1 mouse at 10 mg/kg, po", "assay_type": "ADME, organism-based", "set-up": "time infinity, dose 10 mg/kg, route oral", "details": "plasma", "how_it_was_run": "as §2"}, "[12]": {"test": "Oral bioavailability in CD1 mouse at 10 mg/kg", "assay_type": "ADME, organism-based", "details": "in vivo", "how_it_was_run": "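CD-1 mice given a single iv dose (4 mg/kg) and a single oral (po) dose (10 mg/kg). Plasma AUC0-∞ was measured, and absolute oral bioavailability F (%) was calculated from the oral versus iv exposure.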"}, "Cytochrome P450 2C9": {"target": "Cytochrome P450 2C9 (Homo sapiens, UniProt P11712)", "sequence (P11712 whole entry, canonical isoform)": "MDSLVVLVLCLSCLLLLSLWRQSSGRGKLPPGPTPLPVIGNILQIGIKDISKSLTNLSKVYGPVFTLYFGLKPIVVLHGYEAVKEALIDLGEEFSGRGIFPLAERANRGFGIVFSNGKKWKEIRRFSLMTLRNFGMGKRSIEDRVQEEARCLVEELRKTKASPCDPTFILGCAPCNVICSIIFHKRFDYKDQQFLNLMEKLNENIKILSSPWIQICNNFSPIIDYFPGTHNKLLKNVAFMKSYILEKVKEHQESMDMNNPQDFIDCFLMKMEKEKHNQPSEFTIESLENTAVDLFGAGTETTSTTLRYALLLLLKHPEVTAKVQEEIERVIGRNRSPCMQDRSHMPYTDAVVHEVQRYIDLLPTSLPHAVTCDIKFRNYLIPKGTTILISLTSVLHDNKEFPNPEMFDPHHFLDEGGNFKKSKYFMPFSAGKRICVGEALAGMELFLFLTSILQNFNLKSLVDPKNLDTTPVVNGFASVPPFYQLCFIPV", "test": "Inhibition of human recombinant CYP2C9 upto 30 uM", "assay_type": "ADME", "details": "recombinant enzyme", "how_it_was_run": "(§3)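 Recombinant human P-450 isoforms (1A2, 2C9, 2C19, 2D6) with fluorescent P-450 substrates; tested at concentrations up to 30 µM to gauge inhibition.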"}, "Cytochrome P450 2C19": {"target": "Cytochrome P450 2C19 (Homo sapiens, UniProt P33261)", "test": "Inhibition of human recombinant CYP2C19 upto 30 uM", "assay_type": "ADME", "details": "recombinant enzyme", "how_it_was_run": "as §3"}, "Cytochrome P450 3A4": {"target": "Cytochrome P450 3A4 (Homo sapiens, UniProt P08684)", "sequence (P08684 whole entry)": "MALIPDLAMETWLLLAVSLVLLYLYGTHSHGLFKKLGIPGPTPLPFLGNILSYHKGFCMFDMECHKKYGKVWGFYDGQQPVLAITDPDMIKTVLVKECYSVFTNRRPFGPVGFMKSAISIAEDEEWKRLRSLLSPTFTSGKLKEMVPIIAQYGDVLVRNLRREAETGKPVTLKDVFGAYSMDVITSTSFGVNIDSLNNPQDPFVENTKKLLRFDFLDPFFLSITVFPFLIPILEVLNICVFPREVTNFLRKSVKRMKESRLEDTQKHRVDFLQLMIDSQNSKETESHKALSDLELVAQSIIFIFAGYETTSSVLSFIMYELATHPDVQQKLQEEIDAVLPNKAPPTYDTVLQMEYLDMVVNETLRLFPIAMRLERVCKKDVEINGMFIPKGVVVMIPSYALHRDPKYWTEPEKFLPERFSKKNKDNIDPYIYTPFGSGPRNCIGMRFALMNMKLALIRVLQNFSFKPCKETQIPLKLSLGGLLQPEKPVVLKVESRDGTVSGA", "test": "Inhibition of human recombinant CYP3A4", "assay_type": "ADME"}, "[13]": {"target": "Cathepsin D (Homo sapiens) (UniProt P07339)", "sequence (P07339 65-162 limits assumed)": "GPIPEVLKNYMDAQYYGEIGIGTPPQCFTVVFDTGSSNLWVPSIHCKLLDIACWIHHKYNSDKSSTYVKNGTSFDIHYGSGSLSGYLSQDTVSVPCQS", "sequence (P07339 169-412 limits assumed)": "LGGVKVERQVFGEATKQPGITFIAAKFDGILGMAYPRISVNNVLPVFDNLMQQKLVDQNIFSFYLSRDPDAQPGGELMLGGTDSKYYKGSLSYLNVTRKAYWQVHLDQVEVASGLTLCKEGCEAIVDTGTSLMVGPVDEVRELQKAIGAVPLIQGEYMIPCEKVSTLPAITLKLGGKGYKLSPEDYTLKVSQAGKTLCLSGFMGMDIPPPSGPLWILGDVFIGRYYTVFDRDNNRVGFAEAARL", "test": "Inhibition of human cathepsin D at 10 uM"}, "[14]": {"target": "Cathepsin G (Homo sapiens) (UniProt P08311)", "sequence (P08311 whole entry)": "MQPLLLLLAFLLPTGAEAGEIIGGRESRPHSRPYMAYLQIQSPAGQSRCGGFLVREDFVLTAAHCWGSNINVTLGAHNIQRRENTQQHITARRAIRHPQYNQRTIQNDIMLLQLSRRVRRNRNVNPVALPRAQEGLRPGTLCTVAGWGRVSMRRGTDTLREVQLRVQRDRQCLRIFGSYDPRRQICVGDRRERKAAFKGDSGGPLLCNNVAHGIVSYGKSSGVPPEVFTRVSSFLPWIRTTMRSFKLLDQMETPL", "test": "Inhibition of human cathepsin G at 10 uM"}, "[15]": {"target": "Cathepsin Z (Homo sapiens) (UniProt Q9UBR2)", "sequence (Q9UBR2 whole entry)": "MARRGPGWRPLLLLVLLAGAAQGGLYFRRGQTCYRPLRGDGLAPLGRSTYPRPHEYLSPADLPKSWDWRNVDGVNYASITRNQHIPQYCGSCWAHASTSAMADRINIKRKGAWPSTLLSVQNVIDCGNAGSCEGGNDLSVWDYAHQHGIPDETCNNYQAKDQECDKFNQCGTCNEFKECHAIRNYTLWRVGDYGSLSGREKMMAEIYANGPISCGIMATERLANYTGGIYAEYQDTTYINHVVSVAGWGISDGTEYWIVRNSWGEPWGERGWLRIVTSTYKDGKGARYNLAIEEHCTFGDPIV", "test": "Inhibition of human cathepsin Z at 10 uM"}, "Chymase": {"target": "Chymase (Homo sapiens, UniProt P23946)", "sequence (P23946 whole entry)": "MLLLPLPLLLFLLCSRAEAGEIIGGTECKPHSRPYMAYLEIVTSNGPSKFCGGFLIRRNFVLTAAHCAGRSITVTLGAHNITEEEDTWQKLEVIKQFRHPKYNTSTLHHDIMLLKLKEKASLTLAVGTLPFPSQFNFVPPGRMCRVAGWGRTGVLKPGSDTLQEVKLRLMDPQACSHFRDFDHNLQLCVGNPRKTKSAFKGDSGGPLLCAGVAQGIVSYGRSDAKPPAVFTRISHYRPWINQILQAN", "test": "Inhibition of human chymase"}, "[16]": {"target": "Interstitial collagenase (Homo sapiens) (UniProt P03956)", "sequence (P03956 whole entry)": "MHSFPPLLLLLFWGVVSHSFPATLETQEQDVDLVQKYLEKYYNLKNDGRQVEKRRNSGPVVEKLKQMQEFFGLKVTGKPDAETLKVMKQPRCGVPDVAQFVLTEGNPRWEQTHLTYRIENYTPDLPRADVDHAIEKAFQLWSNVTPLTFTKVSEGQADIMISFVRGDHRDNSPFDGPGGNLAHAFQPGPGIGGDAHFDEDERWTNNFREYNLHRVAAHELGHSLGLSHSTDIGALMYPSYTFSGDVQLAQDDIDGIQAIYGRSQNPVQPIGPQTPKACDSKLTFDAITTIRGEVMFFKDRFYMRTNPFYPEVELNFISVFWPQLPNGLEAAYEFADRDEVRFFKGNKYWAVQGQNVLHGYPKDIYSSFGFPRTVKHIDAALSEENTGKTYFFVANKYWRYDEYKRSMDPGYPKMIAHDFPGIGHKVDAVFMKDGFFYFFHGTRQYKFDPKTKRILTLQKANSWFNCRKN", "test": "Inhibition of human MMP1 at 10 uM"}, "[17]": {"target": "Stromelysin-1 (Homo sapiens) (UniProt P08254)", "sequence (P08254 100-477 limits assumed)": "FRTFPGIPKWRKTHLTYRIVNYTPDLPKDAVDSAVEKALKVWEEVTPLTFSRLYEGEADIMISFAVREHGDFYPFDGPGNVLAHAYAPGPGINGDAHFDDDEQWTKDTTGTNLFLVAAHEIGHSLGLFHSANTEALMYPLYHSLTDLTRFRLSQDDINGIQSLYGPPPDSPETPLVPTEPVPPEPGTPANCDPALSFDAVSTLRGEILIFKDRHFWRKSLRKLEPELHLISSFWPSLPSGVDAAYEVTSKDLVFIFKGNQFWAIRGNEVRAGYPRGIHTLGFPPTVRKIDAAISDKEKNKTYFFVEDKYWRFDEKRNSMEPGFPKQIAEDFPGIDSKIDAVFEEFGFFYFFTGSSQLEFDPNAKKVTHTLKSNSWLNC", "test": "Inhibition of human MMP3 at 10 uM"}, "Renin (Homo sapiens)": {"target": "Renin (Homo sapiens) (UniProt P00797)", "sequence (P00797 whole entry)": "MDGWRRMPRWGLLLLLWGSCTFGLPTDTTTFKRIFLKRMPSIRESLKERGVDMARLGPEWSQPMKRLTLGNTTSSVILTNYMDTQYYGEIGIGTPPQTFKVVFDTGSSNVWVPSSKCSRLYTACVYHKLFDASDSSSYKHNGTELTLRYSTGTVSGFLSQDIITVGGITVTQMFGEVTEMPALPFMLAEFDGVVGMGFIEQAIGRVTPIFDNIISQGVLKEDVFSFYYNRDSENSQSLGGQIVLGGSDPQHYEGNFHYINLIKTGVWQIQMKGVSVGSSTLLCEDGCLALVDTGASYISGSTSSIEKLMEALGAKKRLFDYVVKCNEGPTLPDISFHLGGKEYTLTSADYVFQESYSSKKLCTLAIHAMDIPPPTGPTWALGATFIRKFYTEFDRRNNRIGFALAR", "test": "Inhibition of human renin at 10 uM"}, "[18]": {"target": "Prothrombin (Homo sapiens) (UniProt P00734)", "test": "Inhibition of human thrombin at 10 uM"}, "[19]": {"test": "Metabolic stability in mouse liver microsomes", "assay_type": "ADME, Microsome"}, "[20]": {"test": "Metabolic stability in rat liver microsomes", "assay_type": "ADME, Microsome"}, "[21]": {"test": "Metabolic stability in dog liver microsomes", "assay_type": "ADME, Canis lupus familiaris, Microsome"}, "[22]": {"test": "Protein binding in dog plasma", "assay_type": "ADME, cell-free, Canis lupus familiaris", "details": "read-out: PPB (converted)"}}, "data": [{"smiles": "CC(C)C[C@H](NC(=O)[C@@H](NC(=O)c1cccc(-c2ccccc2)n1)[C@@H](C)O)B(O)O", "note": "[DELANZOMIB]", "values": [{"measurement": "half-life", "setting": "[1]", "result": 86, "unit": "h"}, {"measurement": "AUC(0-inf)", "setting": "[2]", "result": 2200, "unit": "ng·h/mL"}, {"measurement": "bioavailability", "setting": "[3]", "result": 54, "unit": "%"}, {"measurement": "half-life", "setting": "[4]", "result": 15, "unit": "h"}, {"measurement": "AUC(0-inf)", "setting": "[5]", "result": 2910, "unit": "ng·h/mL"}, {"measurement": "Vd", "setting": "[6]", "result": 10.3, "unit": "L/kg"}, {"measurement": "half-life", "setting": "[7]", "result": 53, "unit": "h"}, {"measurement": "inhibition", "setting": "Caspase-7 (Homo sapiens)", "result": 0, "unit": "%"}, {"measurement": "inhibition", "setting": "Caspase-8 (Homo sapiens)", "result": -2, "unit": "%"}, {"measurement": "inhibition", "setting": "[8]", "result": -1, "unit": "%"}, {"measurement": "EC50", "setting": "[9]", "result": 0.0135, "unit": "µM"}, {"measurement": "half-life", "setting": "[10]", "result": 71, "unit": "h"}, {"measurement": "AUC(0-inf)", "setting": "[11]", "result": 2850, "unit": "ng·h/mL"}, {"measurement": "bioavailability", "setting": "[12]", "result": 39, "unit": "%"}, {"measurement": "Activity", "setting": "Cytochrome P450 2C9", "result": "Not Active"}, {"measurement": "Activity", "setting": "Cytochrome P450 2C19", "result": "Not Active"}, {"measurement": "IC50", "setting": "Cytochrome P450 3A4", "result": 3.5, "unit": "µM"}, {"measurement": "inhibition", "setting": "[13]", "result": 1, "unit": "%"}, {"measurement": "inhibition", "setting": "[14]", "result": 86, "unit": "%"}, {"measurement": "inhibition", "setting": "[15]", "result": 5, "unit": "%"}, {"measurement": "IC50", "setting": "Chymase", "result": 3.53, "unit": "µM"}, {"measurement": "inhibition", "setting": "[16]", "result": 1, "unit": "%"}, {"measurement": "inhibition", "setting": "[17]", "result": -3, "unit": "%"}, {"measurement": "inhibition", "setting": "Renin (Homo sapiens)", "result": -3, "unit": "%"}, {"measurement": "inhibition", "setting": "[18]", "result": 12, "unit": "%"}, {"measurement": "half-life", "setting": "[19]", "result": "> 0.667", "unit": "h"}, {"measurement": "half-life", "setting": "[20]", "result": 0.25, "unit": "h"}, {"measurement": "half-life", "setting": "[21]", "result": "> 0.667", "unit": "h"}, {"measurement": "fraction unbound", "setting": "[22]", "result": 0.001}]}]}
